Measured values: ChEMBL document CHEMBL1124369, “Pyrido[3,4-e]-1,2,4-triazines and related heterocycles as potential antifungal agents” (1989)
≈ marks a conversion by molar mass, not a printed value.

Tests used:
Aspergillus niger [1] = test: Antifungal activity against Aspergillus niger; format: functional
Procedure, shortened: (§1)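 Agar dilution MIC. Twofold serial drug dilutions in yeast nitrogen base medium with 1% dextrose, 0.15% asparagine and 1.5% agar. Agar surfaces inoculated using a Steers multiple inocula replicator, then incubated at 35 °C for 24-48 h. MIC was recorded as the lowest concentration inhibiting visible growth. Amphotericin B, miconazole and nystatin served as controls.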

Candida albicans [2] = test: Antifungal activity against Candida stellatoidea; format: functional; procedure, shortened: as §1
Kluyveromyces marxianus [3] = test: Antifungal activity against Candida pseudotropicalis; format: functional; procedure, shortened: as §1
Candida albicans [4] = test: Antifungal activity against Candida albicans; format: functional; procedure, shortened: as §1
Diutina rugosa = test: Antifungal activity against Candida rugosa; format: functional; procedure, shortened: as §1
Candida tropicalis [5] = test: Antifungal activity against Candida tropicalis; format: functional; procedure, shortened: as §1
Mucor fragilis = test: Antifungal activity against Mucor fragilis; format: functional; procedure, shortened: as §1
Candida albicans [6] = test: Antifungal activity against Candida albicans; Range is 16-32; format: functional; procedure, shortened: as §1
Kluyveromyces marxianus [7] = test: Antifungal activity against Candida pseudotropicalis; Range is 8-16; format: functional; procedure, shortened: as §1
Aspergillus niger [8] = test: Antifungal activity against Aspergillus niger; Range is 16-32; format: functional; procedure, shortened: as §1
Candida albicans [9] = test: Antifungal activity against Candida albicans; Range is 8-16; format: functional; procedure, shortened: as §1
Candida parapsilosis = test: Antifungal activity against Candida parapsilosis; format: functional; procedure, shortened: as §1
Candida tropicalis [10] = test: Antifungal activity against Candida tropicalis; Range is 8-16; format: functional; procedure, shortened: as §1
Trichophyton benhamiae [11] = test: Antifungal activity against Trichophyton mentagrophytes; Range is 4-8; format: functional, trychophyton mentagrophytes; procedure, shortened: as §1
Trichophyton rubrum [12] = test: Antifungal activity against Trichophyton rubrum; format: functional; procedure, shortened: as §1
Aspergillus niger [13] = test: Antifungal activity against Aspergillus niger; Range is 64-128; format: functional; procedure, shortened: as §1
Candida albicans [14] = test: Antifungal activity against Candida albicans; Range is 64-128; format: functional; procedure, shortened: as §1
Trichophyton benhamiae [15] = test: Antifungal activity against Trichophyton mentagrophytes; format: functional, trychophyton mentagrophytes; procedure, shortened: as §1
Trichophyton rubrum [16] = test: Antifungal activity against Trichophyton rubrum; Range is 8-32; format: functional
Aspergillus niger [17] = test: Antifungal activity against Aspergillus niger; Range is 32-64; format: functional; procedure, shortened: as §1
Candida albicans [18] = test: Antifungal activity against Candida albicans; Range is 32-64; format: functional; procedure, shortened: as §1
Candida tropicalis [19] = test: Antifungal activity against Candida tropicalis; Range is 32-64; format: functional; procedure, shortened: as §1
Trichophyton rubrum [20] = test: Antifungal activity against Trichophyton rubrum; Range is 2-4; format: functional; procedure, shortened: as §1
Trichophyton benhamiae [21] = test: Antifungal activity against Trichophyton mentagrophytes; Range is 16-32; format: functional; settings: trychophyton mentagrophytes

Molecule	MIC (Aspergillus niger [1])	MIC (Candida albicans [2])	MIC (Kluyveromyces marxianus [3])	MIC (Candida albicans [4])	MIC (Diutina rugosa)	MIC (Candida tropicalis [5])	MIC (Mucor fragilis)	MIC (Candida parapsilosis; Lodderomyces parapsilosis)	MIC (Trichophyton benhamiae [15])	also measured
c1ccc2cc(-c3nnc4ccncc4n3)ccc2c1	128 µg/mL (≈ 496 µM)	> 128 µg/mL	128 µg/mL (≈ 496 µM)	128 µg/mL (≈ 496 µM)	> 128 µg/mL	128 µg/mL (≈ 496 µM)	128 µg/mL (≈ 496 µM)			
FC(F)(F)c1nnc2ccncc2n1	32 µg/mL (≈ 160 µM)	16 µg/mL (≈ 80 µM)			16 µg/mL (≈ 80 µM)	32 µg/mL (≈ 160 µM)	8 µg/mL (≈ 40 µM)			MIC (Candida albicans [6]): 16 µg/mL (≈ 80 µM); MIC (Kluyveromyces marxianus [7]): 8 µg/mL (≈ 40 µM)
Fc1ccc(-c2nnc3ccncc3n2)cc1		8 µg/mL (≈ 35.4 µM)	8 µg/mL (≈ 35.4 µM)		8 µg/mL (≈ 35.4 µM)		64 µg/mL (≈ 283 µM)	8 µg/mL (≈ 35.4 µM)		MIC (Aspergillus niger [8]): 16 µg/mL (≈ 70.7 µM); MIC (Candida albicans [9]): 8 µg/mL (≈ 35.4 µM); MIC (Candida tropicalis [10]): 8 µg/mL (≈ 35.4 µM); MIC (Trichophyton benhamiae [11]): 4 µg/mL (≈ 17.7 µM); MIC (Trichophyton rubrum [12]): 4 µg/mL (≈ 17.7 µM)
CN1CCN(/C=C/c2nnc3ccncc3n2)CC1		32 µg/mL (≈ 125 µM)	128 µg/mL (≈ 499 µM)	128 µg/mL (≈ 499 µM)	32 µg/mL (≈ 125 µM)	128 µg/mL (≈ 499 µM)	128 µg/mL (≈ 499 µM)			MIC (Aspergillus niger [13]): 64 µg/mL (≈ 250 µM)
FC(F)(F)c1ccc(-c2nnc3ccncc3n2)cc1	128 µg/mL (≈ 463 µM)	> 128 µg/mL	128 µg/mL (≈ 463 µM)		> 128 µg/mL	128 µg/mL (≈ 463 µM)	> 128 µg/mL	128 µg/mL (≈ 463 µM)	64 µg/mL (≈ 232 µM)	MIC (Candida albicans [14]): 64 µg/mL (≈ 232 µM); MIC (Trichophyton rubrum [16]): 8 µg/mL (≈ 29 µM)
CCCc1nnc2ccncc2n1		64 µg/mL (≈ 367 µM)	16 µg/mL (≈ 91.8 µM)		64 µg/mL (≈ 367 µM)		64 µg/mL (≈ 367 µM)	64 µg/mL (≈ 367 µM)	32 µg/mL (≈ 184 µM)	MIC (Aspergillus niger [17]): 32 µg/mL (≈ 184 µM); MIC (Candida albicans [18]): 32 µg/mL (≈ 184 µM); MIC (Candida tropicalis [19]): 32 µg/mL (≈ 184 µM); MIC (Trichophyton rubrum [16]): 8 µg/mL (≈ 45.9 µM)
CCOc1ccc(-c2nnc3ccncc3n2)cc1		> 128 µg/mL	64 µg/mL (≈ 254 µM)	64 µg/mL (≈ 254 µM)	> 128 µg/mL	64 µg/mL (≈ 254 µM)	128 µg/mL (≈ 507 µM)			MIC (Aspergillus niger [13]): 64 µg/mL (≈ 254 µM)
Fc1ccccc1-c1nnc2ccncc2n1	16 µg/mL (≈ 70.7 µM)	32 µg/mL (≈ 141 µM)	32 µg/mL (≈ 141 µM)	32 µg/mL (≈ 141 µM)	16 µg/mL (≈ 70.7 µM)	32 µg/mL (≈ 141 µM)	64 µg/mL (≈ 283 µM)	32 µg/mL (≈ 141 µM)	8 µg/mL (≈ 35.4 µM)	MIC (Trichophyton rubrum [20]): 2 µg/mL (≈ 8.84 µM)
NYSTATIN	16 µg/mL	> 128 µg/mL	8 µg/mL	16 µg/mL	> 128 µg/mL	16 µg/mL	16 µg/mL			MIC (Candida parapsilosis): 16 µg/mL; MIC (Trichophyton benhamiae [21]): 16 µg/mL; MIC (Trichophyton rubrum [12]): 32 µg/mL
c1cc2nnc(C3CCCC3)nc2cn1		32 µg/mL (≈ 160 µM)	16 µg/mL (≈ 79.9 µM)		16 µg/mL (≈ 79.9 µM)	64 µg/mL (≈ 320 µM)	4 µg/mL (≈ 20 µM)			MIC (Aspergillus niger [8]): 16 µg/mL (≈ 79.9 µM); MIC (Candida albicans [9]): 8 µg/mL (≈ 40 µM)
